# Measurements reported in ChEMBL document CHEMBL1122111, “Allergenic alpha-methylene-gamma-butyrolactones. Stereospecific syntheses of (+)- and (-)-gamma-methyl-alpha-methylene-gamma-butyrolactones. A study of the specificity of (+) and (-) enantiomers in inducing allergic contact dermatitis” (1982).
# What was measured:
# Assay type in all cases: functional
# [1] = organism: Cavia porcellus; assay: Tested for its effect on guinea pigs sensitized with (S)5-Methyl-3-methylene-dihydro- furan-2-one number of animals showing no reaction
# Outline: (§1)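 Albino female Hartley guinea pigs (250-300 g) got three 0.1 mL intradermal nuchal injections on alternate days of 1:1 FCA-saline emulsion with 5% enantiomer. After 2 weeks rest, 0.25 mL of 1% (enantiomers) or 1% or 2% (racemate) in methylene chloride was applied to a 2-cm2 area. Erythema/swelling scored 0-3 every 24 h; average = summed scores/animals.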
# [2] = organism: Cavia porcellus; assay: Tested for its effect on guinea pigs sensitized with (+/-)-5-Methyl-3-methylene-dihydro-furan-2-one,number of animals showing erythema covering the part of the test area
# Outline: (§2)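 Female albino Hartley guinea pigs (250–300 g), sensitized by three intradermal nuchal injections of 0.1 mL on alternate days. The emulsion was 1:1 FCA/saline with 10% racemate (5% of each antipode). After 2 weeks rest, 0.25 mL of 1% or 2% methylene chloride solution was applied to a 2-cm2 area. Reactions were scored 0–3 every 24 h; av = summed scores/animals.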
# [3] = organism: Cavia porcellus; assay: Tested for its effect on guinea pigs sensitized with (+/-)-5-Methyl-3-methylene-dihydro-furan-2-one, Number of sensitive animals out of 8 tested; outline: as §2
# [4] = organism: Cavia porcellus; assay: Tested for its effect on guinea pigs sensitized with (R)-5-Methyl-3-methylene -dihydro -furan-2-one, Number of sensitive animals out of 8 tested
# Outline: (§3)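 Female albino Hartley guinea pigs (250–300 g) received three 0.1-mL intradermal nuchal injections on alternate days of a 1:1 FCA/saline emulsion with 5% (+)-enantiomer. After 2 weeks rest, 0.25 mL of 1% or 2% methylene chloride solution was deposited on a 2-cm2 circle and read every 24 h. Erythema/swelling was scored 0–3; av = summed intensities divided by animal number.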
# [5] = organism: Cavia porcellus; assay: Tested for its effect on guinea pigs sensitized with (R)-5-Methyl-3-methylene -dihydro -furan-2-one,number of animals showing erythema covering the whole test area; outline: as §1
# [6] = organism: Cavia porcellus; assay: Tested for its effect on guinea pigs sensitized with (S)5-Methyl-3-methylene-dihydro- furan-2-one; Number of sensitive animals out of 8 tested; outline: as §1
# [7] = organism: Cavia porcellus; assay: Tested for its effect on guinea pigs sensitized with (+/-)-5-Methyl-3-methylene-dihydro-furan-2-one,number of animals showing erythema covering the whole test area; outline: as §2
# [8] = organism: Cavia porcellus; assay: Tested for its effect on guinea pigs sensitized with (S)5-Methyl-3-methylene-dihydro- furan-2-onenumber of animals showing erythema covering the whole test area; outline: as §1
# [9] = organism: Cavia porcellus; assay: Tested for its effect on guinea pigs sensitized with (S)5-Methyl-3-methylene-dihydro- furan-2-one,av is calculated by adding the test intensity and divided by the number of animals; outline: as §1
# [10] = organism: Cavia porcellus; assay: Tested for its effect on guinea pigs sensitized with (+/-)-5-Methyl-3-methylene-dihydro-furan-2-one,number of animals showing no reaction; outline: as §2
# [11] = organism: Cavia porcellus; assay: Tested for its effect on guinea pigs sensitized with (S)5-Methyl-3-methylene-dihydro- furan-2-one number of animals showing erythema covering the part of the test area; outline: as §1
# [12] = organism: Cavia porcellus; assay: Tested for its effect on guinea pigs sensitized with (R)-5-Methyl-3-methylene -dihydro -furan-2-one,number of animals showing no reaction; outline: as §1
# [13] = organism: Cavia porcellus; assay: Tested for its effect on guinea pigs sensitized with (+/-)-5-Methyl-3-methylene-dihydro-furan-2-one number of animals showing erythema and swelling of the test area; outline: as §2
# [14] = organism: Cavia porcellus; assay: Tested for its effect on guinea pigs sensitized with (R)-5-Methyl-3-methylene -dihydro -furan-2-one,number of animals showing erythema covering the part of the test area; outline: as §1
# [15] = organism: Cavia porcellus; assay: Tested for its effect on guinea pigs sensitized with (R)-5-Methyl-3-methylene -dihydro -furan-2-one, number of animals showing erythema and swelling of the test area; outline: as §3
# [16] = organism: Cavia porcellus; assay: Tested for its effect on guinea pigs sensitized with (+/-)-5-Methyl-3-methylene-dihydro-furan-2-one, av is calculated by adding the test intensity and divided by the number of animals; outline: as §2
# [17] = organism: Cavia porcellus; assay: Tested for its effect on guinea pigs sensitized with (S)5-Methyl-3-methylene-dihydro- furan-2-one number of animals showing erythema and swelling of the test area.; outline: as §1
# [18] = organism: Cavia porcellus; assay: Tested for its effect on guinea pigs sensitized with (R)-5-Methyl-3-methylene -dihydro -furan-2-one,av is calculated by adding the test intensity and divided by the number of animals; outline: as §3
smiles,measurement,setting,value
C=C1C[C@H](C)OC1=O,Skin tests intensity,[1],0
same,Skin tests intensity,[2],0
same,No. of sensitive animals,[3],8
same,No. of sensitive animals,[4],5
same,Skin tests intensity,[5],2
same,No. of sensitive animals,[6],8
same,Skin tests intensity,[7],2
same,Skin tests intensity,[8],7
same,av,[9],0.9
same,Skin tests intensity,[10],0
same,Skin tests intensity,[11],1
same,Skin tests intensity,[12],3
same,Skin tests intensity,[13],6
same,Skin tests intensity,[14],3
same,Skin tests intensity,[15],0
same,av,[16],1.8
same,Skin tests intensity,[17],0
same,av,[18],0.4
